Compounds with a hit are over-represented: about 2.3% of the library has one in this group of screens.
EWS-Fli inh: inhibitors of EWS/Fli oncoprotein transcriptional activity; inhibition, % at 12.6 µM; A673 NR0B1-luciferase reporter, viability-normalised; actives 0.67% (n = 350,000); AID 651661;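 active means mean inhibition of at least 50% after viability correction, with every replicate also passing that limit; inconclusive means mean reaches 50% but only one of two replicates passes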;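 further: firefly luciferase signal divided by Alamar Blue viability fluorescence both relative to DMSO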
Env fusion inh: inhibitors of HIV Env-mediated cell fusion. HeLa-JRFL Env/CEM21 cell fusion, luciferase. inhibition, % at 12.3 µM. actives 1.1% (n = 360,000). AID 651610;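 active means mean replicate inhibition score of at least 50 and every replicate individually at or above 50; inconclusive means only one of the two criteria met; inactive means mean below 50 and not all replicates reaching 50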
FN deposition inh: fibronectin deposition inhibition; AH1F fibroblasts, Alexa488-fibronectin deposition fluorescence, overnight; inhibition, % at 12.6 µM; actives 0.086% (n = 350,000);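 active means mean inhibition across replicates of 30% or more, regardless of how many single replicates reach that level; inconclusive means mean under 30% yet at least half of replicates reach 30%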
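material = AH1F fibroblast monolayer depositing Alexa488-labelled fibronectin into matrix | amount = 10000 AH1F cells/well | buffer or medium = DMEM plus 2% serum, read in PBS | incubation = 1 h cell adhesion before compound, then overnight fibronectin incubation | detection = fluorescence at 485 nm excitation, 525 nm emission | evaluation = percent inhibition as loss of matrix-bound fibronectin fluorescence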
PAX8 reporter: PAX8 transcriptional activity inhibition. actives 1.2% (n = 360,000). AID 652154. inhibition, % at 12.6 µM. RMG-I TPO-luciferase reporter, SteadyGlo, 24 h;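 active means mean replicate inhibition at least 60% with every replicate also reaching 60%; inconclusive means only one of the two criteria is met; inactive means mean below 60% and not all replicates reaching 60%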;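 further: luciferase light reporting Pax8 driven TPO promoter activity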
CFTR F508del cor: CFTR F508del correction in bronchial cells. CFBE cells, YFP halide quenching; stimulated with forskolin plus potentiator P3; % fluorescence drop versus neutral controls. activity (quench increase), % at 7.58 µM. actives 0.36% (n = 350,000). AID 720511;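 active means mean added fluorescence quench of at least 8% versus neutral control, with both replicates also reaching 8%; inconclusive means only one of the mean or replicate conditions met; inactive means mean below 8% and not both replicates reaching 8%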;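 further: cells transiently co-express mutant CFTR-F508del with the halide-sensitive YFP; corrector assay measuring rescue of mutant channel to the surface after 24 h compound exposure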
PGC1a acetyl inh: modulators of PGC1a acetylation; actives 0.17% (n = 350,000); inhibition, % at 15.6 µM; U2OS PGC1a acetylation, AlphaScreen anti-acetyl-lysine; with virally co-expressed GCN5 acetyltransferase; AID 651687;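 active means every replicate shows inhibition of at least 40%; inconclusive means mean inhibition at least 40% but some replicate below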
Numbers stand for hits; . = inactive; ? = inconclusive; / = no result shown; [ ] = another dose, or the depositor's remark.

SMILES	EWS-Fli inh	Env fusion inh	FN deposition inh	PAX8 reporter	CFTR F508del cor	PGC1a acetyl inh
COc1ccc(COC(=O)C2=C(C)NC(=O)NC2c2ccc(O)cc2)cc1 (stereo unspecified)	.	.	.	.	.	.
CN1CCN(C(=O)C[C@H]2CC[C@@H]3[C@@H](COc4ccc(NC(=O)C5CCC5)cc4C(=O)N3C)O2)CC1	.	/	.	.	.	/
C[C@@H]1CCCCO[C@H](CN(C)C(=O)Cc2ccccc2)[C@@H](C)CN([C@@H](C)CO)C(=O)c2cc(NS(=O)(=O)c3ccc(Cl)cc3)ccc2O1	.	.	.	79	.	.
CC=Cc1ccc2n(c1=O)C[C@H]1[C@H](CO)[C@@H](C(=O)NC3CCC3)[C@@H]2N1Cc1ccccc1 (mixture of isomers)	.	/	/	.	.	/
NC(=S)NN=C1c2cc(OCCN3CCOCC3)ccc2-c2ccc(OCCN3CCOCC3)cc21	64	.	.	.	.	/
CCn1c(=O)c(CCC(=O)N2CCN(c3ccccn3)CC2)c(C)c2c(C)nn(-c3cccc(C)c3)c21	.	58.2	.	.	.	.
CCC1=Nc2cc(C(=O)NCc3cccnc3)ccc2Sc2ccc(C)cc21	65.5	.	.	.	12.2	.
O=C(O)CCSc1ncnc2sc(-c3ccccc3)cc12	69.4	68.4	.	.	.	.
O=C([C@H]1[C@H](CO)[C@H]2Cn3c(ccc(-c4ccncc4)c3=O)[C@H]2N1CCC(F)(F)F)N1CCCCC1	.	/	/	.	.	.
C[C@@H]1C(=O)N[C@@H](c2ccc(F)cc2)CC=CC[C@H](C)Oc2ccccc2C(=O)N1C (mixture of isomers)	/	/	.	/	/	/
O=S1(=O)c2ccc(Br)cc2N2CC[C@H](C2)N1Cc1ccc(Cl)cc1	66.2	/	.	.	.	/
CC(C)NC(=O)N(C)C[C@H]1OCCCC[C@H](C)Oc2ccc(NC(=O)c3ccccc3)cc2C(=O)N([C@H](C)CO)C[C@@H]1C	/	.	/	.	.	.
COc1cccc(S(=O)(=O)Nc2ccc3c(c2)C(=O)N(C)C[C@H](OC)[C@@H](C)CN(Cc2ccccc2F)[C@@H](C)CO3)c1	.	/	.	65	.	.
COc1cccc(S(=O)(=O)N(C)C[C@@H]2Oc3cc(C#CCC(C)C)ccc3S(=O)(=O)N([C@H](C)CO)C[C@@H]2C)c1	.	61.8[16.7 µM]	.	/	.	.
COc1cc(/C=N/Nc2nncn2N)ccc1OCc1c(C)no[n+]1[O-]	.	.	.	.	.	.
CN(C)C(=O)C[C@@H]1CC[C@@H]2[C@H](COC[C@H](O)CN2CC2CCCCC2)O1	.	.	.	.	.	.
CC(=O)Nc1ccc(CNc2nc(NC(C)C)nc3cc(-c4ccccc4)sc23)cc1	60.3	.	.	73.1	.	.
Cc1ccc(CN(C)C(=O)c2ccccc2Sc2ccccc2C#N)cc1	.	.	.	.	.	.
C[C@@H]1CCCCO[C@@H](CN(C)S(=O)(=O)c2ccc(Cl)cc2)[C@H](C)CN([C@H](C)CO)C(=O)c2cc(NS(=O)(=O)c3ccc(Cl)cc3)ccc2O1	.	.	.	90	.	.
Cc1ccc(S(=O)(=O)N(C)C[C@H]2Oc3cc(C#CC4CCCC4)ccc3S(=O)(=O)N([C@H](C)CO)C[C@H]2C)cc1	.	.	.	.	.	.
CCOC(=O)c1sc(/N=C/N(C)C)c(C(=O)OCC)c1C	/	.	.	/	/	.
C[C@@H]1CCCCO[C@@H](CN(C)CC2CCCCC2)[C@H](C)CN([C@H](C)CO)C(=O)c2cc(NS(=O)(=O)c3ccc(Cl)cc3)ccc2O1	.	.	/	92	.	.
C[C@H]1CN([C@@H](C)CO)C(=O)Cc2cc(NS(=O)(=O)c3ccc(Cl)cc3)ccc2O[C@H]1CN(C)C(=O)Nc1ccccc1	.	/	/	.	.	.
C[C@@H]1CCCCO[C@@H](CN(C)Cc2ccc(Cl)c(Cl)c2)[C@@H](C)CN([C@@H](C)CO)C(=O)c2cc(NS(=O)(=O)c3ccc(F)cc3)ccc2O1	.	.	.	.	.	.
C[C@@H]1CN([C@H](C)CO)C(=O)c2cc(NS(=O)(=O)c3ccc(F)cc3)ccc2O[C@H]1CN(C)S(C)(=O)=O	.	.	/	/	.	.
SMILES	EWS-Fli inh	Env fusion inh	FN deposition inh	PAX8 reporter	CFTR F508del cor	PGC1a acetyl inh
CN1CCN(C(=O)C[C@H]2C[C@H]3c4cc(NC(=O)c5ccc6c(c5)OCO6)ccc4O[C@H]3[C@H](CO)O2)CC1	.	.	/	.	.	.
O=C(NCc1cccnc1)c1cccc(NS(=O)(=O)c2ccc(Br)cc2)c1	58.1	/	.	.	.	/
COc1ccc(NC(=O)/C(C#N)=C/c2cc(C)n(-c3ccc(N4CCOCC4)c([N+](=O)[O-])c3)c2C)cc1	.	.	.	.	/	.
COc1ccc2c(c1)C(=O)N1[C@H]3c4cc(Cl)ccc4OC[C@@H]3[C@H](c3ccccc3)[C@]1(C)C(=O)N2	.	.	.	.	.	.
Cc1cccc(S(=O)(=O)N2C[C@H](O)COC[C@@H]3O[C@H](CC(=O)Nc4ccc(-c5ccccc5)cc4)CC[C@H]32)c1	.	.	.	?	.	.
C[C@@H]1CCCCO[C@@H](CN(C)S(=O)(=O)c2cccs2)[C@H](C)CN([C@@H](C)CO)C(=O)c2cc(NC(=O)Nc3ccc(C(F)(F)F)cc3)ccc2O1	.	.	/	65.3	.	.
COC(=O)c1c(NC(=O)CN2CCC3(O)CCCCC3C2c2cc(OC)ccc2OC)sc(C)c1C (stereo unspecified)	/	90.6	.	.	/	/
CSC(=Nc1ccccc1)N=C(SCc1ccccc1)N(C)C	57	.	.	101	.	.
O=C(c1cccc(F)c1)N1CC2(C1)[C@H](c1ccccc1)[C@@H](CO)N2C(=O)C1CCC1	.	/	.	/	.	.
CCOc1ccc2ccccc2c1/C=N\NC(=O)OC	.	/	.	140.5	.	.
C[C@H]1CN(C)C(=O)c2cccnc2O[C@@H]1CN(C)S(C)(=O)=O	/	/	.	/	/	/
N#C/C(=C/c1ccccc1OCc1ccc(F)cc1)c1ccc(C(=O)O)cc1	.	.	.	.	.	.
C[C@@H]1CCCCO[C@@H](CN(C)C(=O)NC2CCCCC2)[C@@H](C)CN([C@H](C)CO)C(=O)c2cc(NC(=O)Nc3ccc(C(F)(F)F)cc3)ccc2O1	.	.	/	.	.	.
O=C(CSc1nnc(-c2ccc(Br)cc2)o1)Nc1cccc2ccccc12	.	/	/	/	.	.
CN(C)CC(=O)Nc1ccc2c(c1)[C@@H]1C[C@@H](CC(=O)N3CCOCC3)O[C@@H](CO)[C@@H]1O2	.	.	.	.	.	.
COc1ccc(-c2ccc3c(c2)[C@H]2[C@H](CCN2C(=O)Cc2cccnc2)[C@@H](CO)N3C)cc1	.	/	.	.	.	.
CC(C)CC#Cc1ccc2c(c1)O[C@H](CN(C)Cc1ccccc1)[C@@H](C)CN([C@H](C)CO)S2(=O)=O	.	.	.	/	.	52.0
O=C(CC1CC1)N1CC[C@H]2[C@H](CO)Nc3ccc(-c4ccccc4)cc3[C@H]21	.	/	.	.	.	.
O=C(C[C@H]1C[C@H]2c3cc(NC(=O)C4CCOCC4)ccc3O[C@H]2[C@H](CO)O1)NCc1ccccc1F	.	.	.	.	.	.
Cc1cc(SCC(=O)c2cccs2)nc2c(C)cccc12	/	?	/	/	/	.

Screens (PubChem BioAssay)
